Assay results reported in PMC2200097 (The Journal of Cell Biology, 1993).

How the values were obtained:
[1] = molecular target: human plasma fibronectin (human); experiment: radioligand binding
human plasma fibronectin = human plasma fibronectin (Homo sapiens, UniProt P02751); experiment: Direct binding of [125I]fibronectin to immobilized peptides; conditions: solid phase assay, labeled fibronectin
[2] = molecular target: peptide 300 (GGWSHW) (human); experiment: radioligand binding
fibronectin = fibronectin (Homo sapiens, UniProt P02751); assay type: binding; conditions: for Inhibition of fibronectin binding to immobilized peptide GGWSHW, in words: soluble peptide or protein as inhibitor; for IC50 for competition of [125I]fibronectin binding to peptide GGWSHW: irrelevant proteins as inhibitors
Sequence of fibronectin (P02751 306-608 limits assumed): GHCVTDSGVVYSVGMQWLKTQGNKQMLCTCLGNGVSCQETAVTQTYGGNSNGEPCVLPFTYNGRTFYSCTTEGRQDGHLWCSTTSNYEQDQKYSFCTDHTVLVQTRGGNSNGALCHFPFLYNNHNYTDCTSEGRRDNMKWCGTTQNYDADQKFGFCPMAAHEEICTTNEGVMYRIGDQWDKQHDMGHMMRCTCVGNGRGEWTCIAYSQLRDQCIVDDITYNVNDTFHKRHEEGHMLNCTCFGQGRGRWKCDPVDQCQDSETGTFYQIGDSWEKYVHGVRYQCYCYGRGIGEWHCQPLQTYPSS
In short: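 Wells were incubated 2 h at 25°C with [¹²⁵I]human plasma fibronectin (0.2 μg/ml final per methods; 0.5 μg/ml per legends) plus serial dilutions of soluble inhibitors. Wells were washed three times with DPBS, cut out and counted. Duplicates; percent of specific binding without inhibitor.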

melanoma cells = conditions: murine lung colonization assay; ref Tuszynski et al., 1992; cited from earlier work
peptide GGWSHW = peptide GGWSHW (Homo sapiens, UniProt P07996); assay type: binding; conditions: detection with antibody 191; wells coated with 50 μg/ml GGWSHW
In short: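 Peptide GGWSHW (50 μg/ml) was coated on microtiter wells and blocked with 1% BSA. Wells were incubated with graded concentrations of unlabeled intact fibronectin, the 30-kD proteolytic gelatin-binding domain or the 120-kD proteolytic cell-binding fragment. After washing, bound protein was detected sequentially with 5 μg/ml monoclonal antibody 191 and ¹²⁵I-goat anti-IgG, then counted. Values are mean ± SD of duplicates.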

[3] = molecular target: peptide 300 (GGWSHW) (human)

Sequence of human plasma fibronectin (P02751 306-608 limits assumed): as above

peptide 340 (AAWSHW)
IC50 [1]: > 300 µM

GGWGPW [compound 318]
Fibronectin binding to immobilized peptide, in words (human plasma fibronectin): inactive

40-kD recombinant fragment of fibronectin with the same amino terminus as the 28-kD fragment (domain or fragment)
fold less active as inhibitor than the 33-kD fragment [2]: 10 fold

thrombospondin: human platelet thrombospondin, extracellular matrix glycoprotein
Inhibition of fibronectin binding to immobilized peptide GGWSHW, in words (fibronectin): competed

CSTSCG
Inhibition of metastasis of melanoma cells, in words (melanoma cells): inhibit

DGWSPW (DGWCSPW) [compound 317]
Fibronectin binding to immobilized peptide, in words (human plasma fibronectin): inactive

transferrin: irrelevant control protein [reference compound]
IC50 for competition of [125I]fibronectin binding to peptide GGWSHW (fibronectin): > 200 µg/mL

fibronectin
Inhibition of fibronectin binding to immobilized peptide GGWSHW, in words (fibronectin): competed
Half saturation of binding to immobilized peptide GGWSHW (peptide GGWSHW): 0.7 µg/mL

fetuin: irrelevant control protein [reference compound]
IC50 for competition of [125I]fibronectin binding to peptide GGWSHW (fibronectin): > 200 µg/mL

30-kD proteolytic gelatin-binding domain of fibronectin (domain or fragment)
half saturation [3]: 15 µg/mL

CSVTCG
Inhibition of metastasis of melanoma cells, in words (melanoma cells): inhibit

B1: peptide 256 (…) (peptide)
peptide: GGWSHWSPWSS
IC50 [1]: > 300 µM

B2: ovalbumin: irrelevant control protein (protein)
chain: MGSIGAASMEFCFDVFKELKVHHANENIFYCPIAIMSALAMVYLGAKDSTRTQINKVVRFDKLPGFGDSIEAQCGTSVNVHSSLRDILNQITKPNDVYSFSLASRLYAEERYPILPEYLQCVKELYRGGLEPINFQTAADQARELINSWVESQTNGIIRNVLQPSSVDSQTAMVLVNAIVFKGLWEKAFKDEDTQAMPFRVTEQESKPVQMMYQIGLFRVASMASEKMKILELPFASGTMSMLVLLPDEVSGLEQLESIINFEKLTEWTSSNVMEERKIKVYLPRMKMEEKYNLTSVLMAMGITDVFSSSANLSGISSAESLKISQAVHAAHAEINEAGREVVGSAEAGVDAASVSEEFRADHPFLFCIKHIATNAVLFFGRCVSP
IC50 for competition of [125I]fibronectin binding to peptide GGWSHW (fibronectin): > 200 µg/mL
